Data as given in ChEMBL document CHEMBL1126570, “Synthesis and cytotoxicity of potential tumor-inhibitory analogues of trimelamol (2,4,6-tris[(hydroxymethyl)methylamino]-1,3,5-triazine) having electron-withdrawing groups in place of methyl” (J Med Chem, 1993).
Values after ≈ are worked out from the molar mass of the structure shown.

Legend:
[1] = tested on: ADJ/PC6 plasmacytoma (Mus musculus); assay: In vitro cytotoxicity against PC6 murine plasmacytoma cell lines
[2] = tested on: NCI-H69; assay: In vitro cytotoxicity against human small cell lung cancer H69 cell lines; type: functional, cell-based
In short: (§1)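 MTT assay on suspension lines dispersed to single cells (L1210 RPMI/10% DHS; ADJ/PC6 DMEM/20% DHS plus hydrocortisone, insulin; H69 RPMI/10% FCS; Walker 256 DMEM/10% DHS), 1×10^3–8×10^3 cells/well. Continuous exposure 72–144 h, 37 °C; MTT 4–5 h, plates spun, formazan in DMSO, A540 vs untreated control. 3–6 replicate wells, each assay at least twice.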

[3] = In vitro cytotoxicity against walker rat carcinoma 256 cell lines; type: functional
In short: as §1

[4] = tested on: L1210; assay: In vitro cytotoxicity against L1210 murine lymphocytic leukemia cell lines; type: functional, cell-based; settings: Mus musculus
In short: as §1

[5] = Half-life was determined in water at 7.5 pH at 37 degree C; type: ADME; settings: pH 7.5
In short: (§2)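 Compound added from 50 mM DMSO stock to 10 mL of medium in polypropylene tubes, final 100 μM; tubes held in water baths at 37 °C or ambient (20–24 °C). Remaining parent measured by HPLC on C8 column, UV 225 nm; t1/2 from semilog plot of peak area versus time. Run on at least two occasions, variation 2–22%.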

[6] = In vitro cytotoxicity against GCT cell lines; type: functional, cell-based; settings: Homo sapiens
In short: (§3)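 MTT assay on GCT-27 and GCT-27/CisR (DMEM, 10% FCS, glutamine, hydrocortisone, insulin), trypsinized to single cells, 1×10^3–8×10^3 cells/well. Continuous drug exposure, 72–144 h at 37 °C, 8% CO2; MTT 4–5 h, formazan in DMSO, A540 (ref 690) as fraction of untreated control. 3–6 replicate wells per concentration, each assay at least twice.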

[7] = Aqueous solubility was determined; type: physicochemical
[8] = Half-life was determined in water at 2.0 pH at 37 degree C; type: ADME; settings: pH 2
In short: as §2

[9] = In vitro cytotoxicity against GCT / cisR cell lines; type: functional, cell-based; settings: Homo sapiens
In short: as §3

[10] = Half-life was determined in water at 7.5 pH at room temperature; type: ADME; settings: pH 7.5
In short: as §2

[11] = Half-life was determined in 0.9%sodium chloride at 5.2 pH at room temperature; type: ADME; settings: 0.9% sodium chloride solution, pH 5.2
In short: as §2

[12] = Half-life was determined in 5%dextrose at 4.0 pH at room temperature; type: ADME; settings: 5% dextrose solution, pH 4
In short: as §2

[13] = Half-life was determined in water at 5.0 pH at 37 degree C; type: ADME; settings: pH 5
In short: as §2

[14] = Half-life was determined in water at 5.0 pH at room temperature; type: ADME; settings: pH 5
In short: as §2

Row | SMILES | half-life [5] [h] | solubility [7] [µg/mL] | half-life [8] [h] | half-life [10] [h] | half-life [11] [h] | half-life [12] [h] | half-life [13] [h] | half-life [14] [h] | IC50 [1] [µM] | IC50 [2] [µM] | IC50 [3] [µM] | IC50 [4] [µM] | IC50 [6] [µM] | IC50 [9] [µM]
1 | CNc1nc(NCC(F)(F)F)nc(N(CO)CC(F)(F)F)n1 | – | – | – | – | – | – | – | – | 71.4 | 32.2 | 27.5 | 112 | – | –
2 | C#CCN(CO)c1nc(N(CO)CC#C)nc(N(CO)CC#C)n1 | 7.5 | 30 (≈ 90.8 µM) | 0.667 | – | – | – | – | – | 35.2 | 13.1 | 14.1 | 47.8 | 53.9 | 47.3
3 | OCN(CC(F)(F)F)c1nc(NCC(F)(F)F)nc(NCC(F)(F)F)n1 | – | – | – | – | – | – | – | – | 77.6 | 42.3 | 22.5 | 83.2 | – | –
4 | OCOCN(CC(F)(F)F)c1nc(N(CO)CC(F)(F)F)nc(N(CO)CC(F)(F)F)n1 | – | – | – | – | – | – | – | – | 29.8 | 13.4 | – | – | 25.8 | 23.7

Continued, in another order:

Row | half-life [5] [h] | solubility [7] [µg/mL] | half-life [8] [h] | half-life [10] [h] | half-life [11] [h] | half-life [12] [h] | half-life [13] [h] | half-life [14] [h] | SMILES | IC50 [1] [µM] | IC50 [2] [µM] | IC50 [3] [µM] | IC50 [4] [µM] | IC50 [6] [µM] | IC50 [9] [µM]
5 | 11.5 | 30 (≈ 64.9 µM) | 1 | 85 | 95 | 50 | – | – | OCN(CC(F)(F)F)c1nc(N(CO)CC(F)(F)F)nc(N(CO)CC(F)(F)F)n1 | 29.5 | 12.8 | 12.2 | 55.1 | – | –
6 | 4.58 | 1000 (≈ 3000 µM) | 5.83 | 75.2 | 135 | 180 | 16 | 102 | N#CCN(CO)c1nc(N(CO)CC#N)nc(N(CO)CC#N)n1 | 19.4 | 11.8 | 7.5 | 32.4 | – | –
7 | 2 | 4500 (≈ 17400 µM) | – | – | 4.58 | 5.83 | 3.33 | 13.7 | CN(CO)c1nc(N(C)CO)nc(N(C)CO)n1 [TRIMELAMOL] | 12.9 | 8.5 | 9.4 | 33.4 | 24.3 | 30.9
